Consider 25 compounds from ChEMBL document CHEMBL2163287, “Nitro seco analogues of the duocarmycins containing sulfonate leaving groups as hypoxia-activated prodrugs for cancer therapy” (J Med Chem, 2012).

What is called IC50 is the concentration that inhibits the measured activity by half.

Each structure is given as a SMILES string.

Data set [1] has as its system HT-29. The data set is described as follows: Ratio of IC50 for human HT-29 cells under oxic condition to IC50 for human HT-29 cells under hypoxic condition. Type of data set: functional. Put shortly:
(§1)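 Log-phase monolayers were exposed 4 h under 20% O₂ or anoxia (<20 ppm O₂), then stained with sulforhodamine B 5 days later. IC50, interpolated as the concentration reducing cell density to 50% of same-plate controls, is given as mean of 3−9 experiments. HCR = IC50(oxic)/IC50(hypoxic), taken as the mean of intraexperiment ratios from 3−6 experiments.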

Data set [2] has as its system HT-29. The data set is described as follows: Cytotoxicity against human HT-29 cells under hypoxic condition assessed as inhibition of cell proliferation after 4 hrs by SRB method. Type of data set: functional, cell-based. The note with it: HT-29, 4 h. Put shortly: as §1
On the technique in general: The SRB assay estimates cell density from bound dye.

Data set [3] deals with SiHa. The data set is described as follows: Cytotoxicity against human SiHa cells under hypoxic condition assessed as inhibition of cell proliferation after 4 hrs. Type of data set: functional, cell-based. Put shortly: (§2)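 Log-phase monolayers were exposed to drug for 4 h, aerobic (20% O2) for line 5 and anoxic (<20 ppm O2) for line 4. Cell density was read by sulforhodamine B staining 5 days later. IC50 was interpolated as the concentration reducing density to 50% of same-plate controls; mean ± SEM of 3–9 experiments.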

Data set [4] concerns SiHa. The data set is described as follows: Cytotoxicity against human SiHa cells under oxic condition assessed as inhibition of cell proliferation after 4 hrs. Type of data set: functional, cell-based. Put shortly:
as §2

Data set [5] has as its system HT-29. The data set is described as follows: Cytotoxicity against human HT-29 cells under oxic condition assessed as inhibition of cell proliferation after 4 hrs by SRB method. Type of data set: functional, cell-based. The note with it: HT-29, 4 h. Put shortly:
as §1

Data set [6] deals with SiHa. The data set is described as follows: Antitumor activity against human SiHa cells xenografted in immunocompromized gamma irradiated mouse assessed as number of colony forming cells per gram of tumor tissue at 42 umol/kg, iv tumor excised post 18 hrs followed by culturing for 14 days. Type of data set: functional. Put shortly:
(§3)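 SiHa tumours grown subcutaneously in male mice from 10⁷ cultured cells; randomized at 8−10 mm mean diameter. Compound in phosphate-buffered saline with 4 equiv sodium bicarbonate, given via tail vein at the stated dose, alone or 5 min after 15 Gy whole-body cobalt-60 γ irradiation. Tumours excised 18 h after dosing, cells cultured 14 days for clonogens. Groups of 3 (drug alone) or 5 (radiation + drug).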
A general note: Xenograft models place foreign cells or tissue in a host animal.

In data set [7] the test system is SiHa. The data set is described as follows: Antitumor activity against human SiHa cells xenografted in immunocompromized gamma irradiated mouse assessed as log cell kill at 42 umol/kg, iv tumor excised post 18 hrs followed by culturing for 14 days under hypoxic condition. Type of data set: functional. Put shortly: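 Male immunocompromised mice bearing subcutaneous tumours (10^7 cultured cells), randomized at 8–10 mm mean diameter. Compound in PBS with 4 equiv sodium bicarbonate given iv (tail vein), alone or 5 min after 15 Gy whole-body cobalt-60 γ-irradiation, which sterilizes oxygenated cells. Tumours excised 18 h after dosing and plated for clonogens for 14 days. n = 3 (vehicle or compound alone) or 5 (irradiated groups).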

In data set [8] the test system is SiHa. The data set is described as follows: Antitumor activity against human SiHa cells xenografted in immunocompromized mouse assessed as number of colony forming cells per gram of tumor tissue at 42 umol/kg, iv tumor excised post 18 hrs followed by culturing for 14 days. Type of data set: functional. Put shortly: as §3
For data set [9], the system named is NCI-H460. The data set is described as follows: Toxicity in human H460 cells xenografted immunocompromized mouse at 75 umol/kg, iv. The conditions noted are these: in vivo.

As to `COc1cc2cc(C(=O)N3CC(COS(C)(=O)=O)c4c3cc([N+](=O)[O-])c3cc(S(=O)(=O)NCCO)ccc43)[nH]c2c(OC)c1OC` (centres undefined), in data set [1], the “Ratio IC50” value is on record as 8.6. Also, the IC50 in [2] was found to be 14000 nM; in data set [3], 2100 nM; in data set [4], 6300 nM; in [5], 14000 nM.
Take `COc1cc2cc(C(=O)N3CC(COS(=O)(=O)Cc4ccccc4)c4c3cc([N+](=O)[O-])c3cc(C(=O)NCCOP(=O)(O)O)ccc43)[nH]c2c(OC)c1OC` (centres undefined): the log10cfu in [6] is 3.62; in data set [8], 6.71. The LCK in data set [7] is reported as 1.78. The Activity entry in data set [9] was “Non-toxic”.
Regarding `COc1ccc(/C=C/C(=O)N2CC(COS(=O)(=O)Cc3ccccc3)c3c2cc([N+](=O)[O-])c2cc(S(=O)(=O)NCCO)ccc32)cc1` (centres undefined), the “Ratio IC50” value in data set [1] turned out to be 50. Further, the half-inhibitory concentration (IC50) worked out at 950 nM in [2], 370 nM in data set [3], 7300 nM in [4] and 47000 nM in [5].
For `COc1ccc(/C=C/C(=O)N2CC(COS(C)(=O)=O)c3c2cc([N+](=O)[O-])c2cc(S(=O)(=O)NCCOP(=O)(O)O)ccc32)cc1` (centres undefined), the log10cfu in [6] is recorded as 4.75; in data set [8] it was 7.09. Besides, the LCK in data set [7] is listed as 0.71. Also, the Activity result in data set [9] was “Non-toxic”.
On to `COc1cc2cc(C(=O)N3CC(COS(=O)(=O)Cc4ccccc4)c4c3cc([N+](=O)[O-])c3cc(S(=O)(=O)NCCO)ccc43)[nH]c2c(OC)c1OC` (centres undefined), for which the “Ratio IC50” value in [1] is on record as 23. The 50% inhibitory concentration (IC50) in data set [2] came to 360 nM; in data set [3], 110 nM; in [4], 940 nM; in data set [5], 8400 nM.
As for `O=C(c1cc2cc(OCCN3CCOCC3)ccc2[nH]1)N1CC(COS(=O)(=O)Cc2ccccc2)c2c1cc([N+](=O)[O-])c1cc(S(=O)(=O)NCCOP(=O)(O)O)ccc21` (centres undefined), the log10cfu in [6] is on record as 4.76; in [8], 7.08. In [7], the LCK is listed as 0.34.
In the case of `COc1cc2cc(C(=O)N3CC(CCl)c4c3cc([N+](=O)[O-])c3cc(C(=O)NCCO)ccc43)[nH]c2c(OC)c1OC` (centres undefined), the “Ratio IC50” value in data set [1] is listed as 1.7. Moreover, the IC50 in data set [2] was 3200 nM; in data set [5] it was 5700 nM.
With `CN(C)CCOc1ccc2[nH]c(C(=O)N3CC(COS(=O)(=O)Cc4ccccc4)c4c3cc([N+](=O)[O-])c3cc(C(=O)NCCOP(=O)(O)O)ccc43)cc2c1` (centres undefined), the log10cfu came out at 4.42 in data set [6] and 6.92 in data set [8]. Further, the LCK in data set [7] is given as 0.98. In addition, the Activity entry in [9] is “Non-toxic”.
For `COc1ccc(/C=C/C(=O)N2CC(COS(=O)(=O)Cc3ccccc3)c3c2cc([N+](=O)[O-])c2cc(S(=O)(=O)NCCOP(=O)(O)O)ccc32)cc1` (centres undefined), the log10cfu came to 4.32 in data set [6] and 6.74 in data set [8]. In [7], the LCK worked out at 0.78.
As to `O=C(c1cc2cc(OCCN3CCOCC3)ccc2[nH]1)N1CC(COS(=O)(=O)Cc2ccccc2)c2c1cc([N+](=O)[O-])c1cc(S(=O)(=O)NCCO)ccc21` (centres undefined), the “Ratio IC50” value in [1] was under 2.5. Besides, the half-inhibitory concentration (IC50) in [2] was over 20000 nM; in data set [3], 39 nM; in [4], 23000 nM; in data set [5], 50000 nM.
The corresponding values for `CN(C)CCOc1ccc2[nH]c(C(=O)N3CC(CCl)c4c3cc([N+](=O)[O-])c3cc(C(=O)NCCO)ccc43)cc2c1` (centres undefined) are 485, 110 nM, 240 nM, 4200 nM and 12000 nM.
Consider `COc1cc2cc(C(=O)N3CC(CCl)c4c3cc([N+](=O)[O-])c3cc(S(=O)(=O)NCCOP(=O)(O)O)ccc43)[nH]c2c(OC)c1OC` (centres undefined), for which the LCK in data set [7] was found to be 0.54.
Regarding `COc1ccc(/C=C/C(=O)N2CC(COS(C)(=O)=O)c3c2cc([N+](=O)[O-])c2cc(S(=O)(=O)NCCO)ccc32)cc1` (centres undefined), in data set [1], the “Ratio IC50” value is listed as 31. Also, the IC50 in [2] is 4100 nM; in [3], 320 nM; in [4], 11000 nM; in data set [5], 26000 nM.
The matching figures for `COc1cc2cc(C(=O)N3CC(COS(=O)(=O)Cc4ccccc4)c4c3cc([N+](=O)[O-])c3cc(C(=O)NCCO)ccc43)[nH]c2c(OC)c1OC` (centres undefined): 13, 610 nM, 160 nM, 900 nM and 15000 nM.
Take `CN(C)CCOc1ccc2[nH]c(C(=O)N3CC(COS(C)(=O)=O)c4c3cc([N+](=O)[O-])c3cc(S(=O)(=O)NCCOP(=O)(O)O)ccc43)cc2c1` (centres undefined): the log10cfu in data set [6] came to 4.65; in data set [8] it was 7.18. For the same compound, the LCK in data set [7] is given as 0.33. The Activity entry in [9] was “Non-toxic”.
As for `COc1cc2cc(C(=O)N3CC(COS(=O)(=O)Cc4ccccc4)c4c3cc([N+](=O)[O-])c3cc(S(=O)(=O)NCCOP(=O)(O)O)ccc43)[nH]c2c(OC)c1OC` (centres undefined), the figures for the log10cfu in data set [6] and in data set [8] were 2.39 and 6.53, respectively. In addition, the LCK in data set [7] worked out at 2.71.
For the compound `NC(=O)c1ccc2c3c(cc([N+](=O)[O-])c2c1)N(C(=O)c1cc2cc(OCCOP(=O)(O)O)ccc2[nH]1)CC3COS(=O)(=O)Cc1ccccc1` (centres undefined), the log10cfu in data set [6] came to 5.09; in data set [8], 6.91. The LCK in data set [7] stood at 0.37. Moreover, the Activity result in data set [9] is “Non-toxic”.
For the compound `CN(C)CCOc1ccc2[nH]c(C(=O)N3CC(COS(=O)(=O)Cc4ccccc4)c4c3cc([N+](=O)[O-])c3cc(S(=O)(=O)NCCOP(=O)(O)O)ccc43)cc2c1` (centres undefined), the log10cfu in data set [6] was found to be 4.92; in data set [8], 6.92. Moreover, the LCK in data set [7] is reported as 0.18.
As for `CN(C)CCOc1ccc2[nH]c(C(=O)N3CC(COS(=O)(=O)Cc4ccccc4)c4c3cc([N+](=O)[O-])c3cc(S(N)(=O)=O)ccc43)cc2c1` (centres undefined), the “Ratio IC50” value in data set [1] is on record as 18. Besides, the half-maximal inhibitory concentration (IC50) in [2] came to 90 nM; in data set [3], 45 nM; in data set [4] it was 370 nM; in [5], 1600 nM.
The corresponding values for `CN(C)CCOc1ccc2[nH]c(C(=O)N3CC(COS(=O)(=O)Cc4ccccc4)c4c3cc([N+](=O)[O-])c3cc(S(=O)(=O)NCCO)ccc43)cc2c1` (centres undefined) are 9.7, 3900 nM, 55 nM, 4500 nM and 38000 nM.
The corresponding values for `CN(C)CCOc1ccc2[nH]c(C(=O)N3CC(COS(C)(=O)=O)c4c3cc([N+](=O)[O-])c3cc(S(=O)(=O)NCCO)ccc43)cc2c1` (centres undefined) are 7.4, 2200 nM, 380 nM, 4100 nM and 13000 nM.
In the case of `CN(C)CCOc1ccc2[nH]c(C(=O)N3CC(CCl)c4c3cc([N+](=O)[O-])c3cc(C(=O)NCCOP(=O)(O)O)ccc43)cc2c1` (centres undefined), the log10cfu in [6] is given as 3.11; in data set [8], 6.56. For the same compound, the LCK in data set [7] is listed as 2.21.
`COc1cc2cc(C(=O)N3CC(COS(=O)(=O)Cc4ccccc4)c4c3cc([N+](=O)[O-])c3cc(C#N)ccc43)[nH]c2c(OC)c1OC` (centres undefined): the “Ratio IC50” value in data set [1] was found to be 94. Besides, the IC50 in data set [2] was 43 nM; in [3], 26 nM; in data set [4], 650 nM; in data set [5] it was 2600 nM.
The matching figures for `CN(C)CCOc1ccc2[nH]c(C(=O)N3CC(COS(=O)(=O)Cc4ccccc4)c4c3cc([N+](=O)[O-])c3cc(C(N)=O)ccc43)cc2c1` (centres undefined): 58, 38 nM, 120 nM, 530 nM and 2200 nM.
The corresponding values for `N#Cc1ccc2c3c(cc([N+](=O)[O-])c2c1)N(C(=O)c1cc2cc(OCCO)ccc2[nH]1)CC3COS(=O)(=O)Cc1ccccc1` (centres undefined) are 5.2, 490 nM, 35 nM, 710 nM and 2500 nM.
